Active and inactive are the calls of the source. The rule behind the calls is not given here.
Legend:
[1] = (§1) Inhibition of chymotrypsin like activity of rabbit 20S proteasome using Suc-LLVY-AMC as substrate after 45 mins; parameters: species or system Oryctolagus cuniculus
Outline: (§2)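 Rabbit 20S proteasome (0.3 nM final) incubated with Suc-LLVY-AMC ([…] final) at 37 °C for 45 min in pH 7.5 buffer of 20 mM Tris, 1 mM DTT, 10% glycerol. Chymotrypsin-like activity was followed as substrate hydrolysis (AMC release), with and without test compound. Inhibition was taken relative to the no-compound control.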

[2] = organism: Oryctolagus cuniculus; assay: as §1; outline: as §2
[3] = organism: Oryctolagus cuniculus; assay: Inhibition of chymotrypsin like activity of rabbit 20S proteasome using Suc-LLVY-AMC as substrate at 100 uM after 45 mins relative to control; outline: as §2

Row | SMILES | IC50 [1] [µM] | other results
1 | COc1ccc(OC)c(CC(=O)N[C@@H](CCCCN)C(=O)NNC(CC(=O)NCc2cc(OC)c(OC)c(OC)c2)C(F)(F)F)c1 (some centres undefined) | 97 | –
2 | COC(=O)[C@H](Cc1ccccc1)NC(=O)CNNC(=O)C(CCCCNC(=O)OCc1ccccc1)NC(=O)Cc1cc(OC)ccc1OC (some centres undefined) | 7.1 | –
3 | COC(=O)[C@H](Cc1ccccc1)NC(=O)CC(NNC(=O)[C@H](CCCCN)NC(=O)Cc1cccc(Oc2ccccc2)c1)C(F)(F)F (single isomer, unassigned; diastereomer 2) | 5.9 | –
4 | COc1ccc(OC)c(CC(=O)N[C@@H](CCCCNC(=O)OCc2ccccc2)C(=O)NNC(CC(=O)NCc2cc(OC)c(OC)c(OC)c2)C(F)(F)F)c1 (some centres undefined) | – | inhibition [2]: inactive
5 | COc1ccc(C[C@H](NC(=O)Cc2cccc(Oc3ccccc3)c2)C(=O)NNC(=O)CC(NNC(=O)OC(C)(C)C)C(F)(F)F)cc1OC (some centres undefined) | – | inhibition [2]: inactive
6 | COC(=O)[C@H](Cc1ccccc1)NC(=O)CC(NNC(=O)Cc1cc(OC)ccc1OC)C(F)(F)F (some centres undefined) | – | inhibition [2]: inactive
7 | COC(=O)[C@H](Cc1ccccc1)NC(=O)CC(NNC(=O)[C@H](CCCCNC(=O)OCc1ccccc1)NC(=O)Cc1cc(OC)ccc1OC)C(F)(F)F (some centres undefined) | – | inhibition [3]: 30%
8 | COC(=O)[C@H](Cc1ccccc1)NC(=O)CC(NNC(=O)[C@H](CCCCN)NC(=O)Cc1cc(OC)ccc1OC)C(F)(F)F (some centres undefined) | 5.9 | –
9 | COC(=O)[C@H](Cc1ccccc1)NC(=O)CC(NNC(=O)[C@H](CC(N)=O)NC(=O)OC(C)(C)C)C(F)(F)F (some centres undefined) | – | inhibition [3]: 30%
10 | COc1ccc(C[C@H](N)C(=O)NNC(=O)CC(NNC(=O)OCc2ccccc2)C(F)(F)F)cc1OC (some centres undefined) | – | inhibition [2]: inactive
11 | COC(=O)[C@H](Cc1ccccc1)NC(=O)CCNNC(=O)[C@H](CCCCN)NC(=O)Cc1cc(OC)ccc1OC | 8.8 | –
12 | COc1ccc(OC)c(CC(=O)NC(CCCCNC(=O)OC(C)(C)C)C(=O)NNCCC(=O)NCc2cc(OC)c(OC)c(OC)c2)c1 (centres undefined) | 31.4 | –
13 | COC(=O)[C@H](Cc1ccccc1)NC(=O)CNNC(=O)C(CCCCNC(=O)OCc1ccccc1)NC(=O)Cc1cccc(Oc2ccccc2)c1 (some centres undefined) | 1.1 | –
14 | COC(=O)C(Cc1ccccc1)NC(=O)CCNNC(=O)C(CCCCNC(=O)OCc1ccccc1)NC(=O)Cc1cccc(Oc2ccccc2)c1 (centres undefined) | 2.8 | –
15 | COc1ccc(C[C@H](NC(=O)OCC2c3ccccc3-c3ccccc32)C(=O)NNC(=O)CC(NNC(=O)OC(C)(C)C)C(F)(F)F)cc1OC (some centres undefined) | – | inhibition [2]: inactive
16 | COC(=O)[C@H](Cc1ccccc1)NC(=O)CC(NNC(=O)[C@H](CC(N)=O)NC(=O)Cc1cc(OC)ccc1OC)C(F)(F)F (some centres undefined) | – | inhibition [2]: inactive
17 | COc1ccc(C[C@H](NC(=O)OCC2c3ccccc3-c3ccccc32)C(=O)NNC(=O)CC(NNC(=O)OCc2ccccc2)C(F)(F)F)cc1OC (some centres undefined) | – | fold change (FC) [3]: 3.6
18 | COc1cc(CNC(=O)CC(NNC(=O)[C@H](CC(N)=O)NC(=O)OC(C)(C)C)C(F)(F)F)cc(OC)c1OC (some centres undefined) | – | inhibition [2]: inactive
19 | COc1ccc(C[C@H](NC(=O)Cc2cccc(Oc3ccccc3)c2)C(=O)NNC(=O)CC(NNC(=O)OCc2ccccc2)C(F)(F)F)cc1OC (some centres undefined) | – | inhibition [2]: inactive
20 | COc1cc(CNC(=O)CC(NNC(=O)[C@H](CCCCNC(=O)OCc2ccccc2)NC(=O)OC(C)(C)C)C(F)(F)F)cc(OC)c1OC (some centres undefined) | – | inhibition [3]: 35%
21 | COC(=O)C(Cc1ccccc1)NC(=O)CCNNC(=O)C(CCCCN)NC(=O)Cc1cccc(Oc2ccccc2)c1 (centres undefined) | 1.4 | –
22 | COc1ccc(OC)c(CC(=O)NC(CCCCN)C(=O)NNCCC(=O)NCc2cc(OC)c(OC)c(OC)c2)c1 (centres undefined) | 11.8 | –
23 | COc1cc(CNC(=O)CCNNC(=O)C(CCCCNC(=O)OC(C)(C)C)NC(=O)Cc2cccc(Oc3ccccc3)c2)cc(OC)c1OC (centres undefined) | 4.7 | –

Further lines, with some results ahead:

Row | IC50 [1] [µM] | SMILES | other results
24 | 0.7 | COC(=O)[C@H](Cc1ccccc1)NC(=O)CNNC(=O)C(CCCCN)NC(=O)Cc1cccc(Oc2ccccc2)c1 (some centres undefined) | –
25 | 48.5 | COC(=O)C(Cc1ccccc1)NC(=O)CCNNC(=O)C(CCCCNC(=O)OCc1ccccc1)NC(=O)OC(C)(C)C (centres undefined) | –
26 | 1 | COC(=O)[C@H](Cc1ccccc1)NC(=O)CNNC(=O)C(CCCCN)NC(=O)Cc1cc(OC)ccc1OC (some centres undefined) | –
27 | 3.6 | COC(=O)[C@H](Cc1ccccc1)NC(=O)CCNNC(=O)[C@H](CCCCNC(=O)OCc1ccccc1)NC(=O)Cc1cc(OC)ccc1OC | –
28 | 18.2 | COC(=O)C(Cc1ccccc1)NC(=O)CCNNC(=O)C(N)CCCCNC(=O)OCc1ccccc1 (centres undefined) | –
29 | 6.2 | COc1cc(CNC(=O)CC(NNC(=O)[C@H](CCCCN)NC(=O)Cc2cccc(Oc3ccccc3)c2)C(F)(F)F)cc(OC)c1OC (some centres undefined) | –
30 | 10.1 | COc1cc(CNC(=O)CC(NNC(=O)[C@@H](N)CCCCNC(=O)OCc2ccccc2)C(F)(F)F)cc(OC)c1OC (some centres undefined) | –
31 | 6 | COc1cc(CNC(=O)CCNNC(=O)[C@H](CCCCNC(=O)OC(C)(C)C)NC(=O)OCC2c3ccccc3-c3ccccc32)cc(OC)c1OC | –
32 | 3.3 | COc1cc(CNC(=O)CCNNC(=O)C(CCCCN)NC(=O)Cc2cccc(Oc3ccccc3)c2)cc(OC)c1OC (centres undefined) | –
33 | 8.4 | COC(=O)[C@H](Cc1ccccc1)NC(=O)CC(NNC(=O)[C@H](CCCCN)NC(=O)Cc1cccc(Oc2ccccc2)c1)C(F)(F)F (single isomer, unassigned; diastereomer 1) | –
34 | 11.8 | COC(=O)[C@H](Cc1ccccc1)NC(=O)CNNC(=O)C(CCCCNC(=O)OCc1ccccc1)NC(=O)OC(C)(C)C (some centres undefined) | –
